Results taken from article PMC3009390 (Chemical biology & drug design, 2010).

Tests used:
[1] = tested on: CD58 protein on Caco-2 cells; assay: Fluorescence microscopy of binding to Caco-2 cells; type: cell-based, human; details: fixed Caco-2 cells, about 2 h incubation, magnification 20×
CD58 protein = assay: 1D NMR titration: binding of peptides to CD58 protein; details: pH 7.0, 90% H2O/10% D2O, 291 K, 700 MHz, protein:peptide 1:80
Outline: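 Recombinant CD58 extracellular domain was titrated in 10 µL aliquots into an NMR tube holding the test peptide. A 1D spectrum was recorded at each protein:peptide ratio from 1:1000 to 1:80 on a 700 MHz instrument at 291 K. Sample pH was set to 7.0 with NaOD in D2O. A control peptide was run the same way.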

RA = details: ref [41]; cited from earlier work

With `O=C1OC2(c3ccc(O)cc3Oc3cc(O)ccc32)c2ccc(N=C=S)cc21` [FITC, Fluoresceineisothiocyanate] the “binding observed by fluorescence microscopy” value [1] was “non-specific binding of FITC was observed”.

With KGKTDAISVKAI-NH2 [control peptide] the “binding to CD58 protein by 1D NMR” value (CD58 protein) was “does not bind to protein CD58” and the “change of peptide 1D NMR amide resonances on adding CD58” value (CD58 protein) was “no indication of amide resonances”.

In the case of QYMRADEADSTLR [CII-3], the RA suppression activity (RA) is given as “does not exhibit any RA suppression activity”.
